Results reported in ChEMBL document CHEMBL4330069, “Boosting the efficacy of anti-MRSA β-lactam antibiotics via an easily accessible, non-cytotoxic and orally bioavailable FtsZ inhibitor” (Eur J Med Chem, 2019).
In brackets after ≈: the same amount, converted by molar mass.

Legend:
[1] = test system: Staphylococcus aureus; assay: Antibacterial activity against multidrug-resistant Staphylococcus aureus isolate 3332 by broth microdilution assay; assay type: functional
Summary of the method: (§1)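 Broth microdilution MIC per CLSI guidelines against clinical MRSA isolates, for β-lactams and test compound alone and in combination. Compounds were dissolved in DMSO. Growth was read by eye, in duplicate. FIC index = FIC(compound) + FIC(drug); synergy defined as FIC index ≤0.5.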

[2] = test system: Staphylococcus aureus; assay: Antibacterial activity against multidrug-resistant Staphylococcus aureus isolate 2516 by broth microdilution assay; assay type: functional; summary of the method: as §1
[3] = test system: Staphylococcus aureus; assay: Antibacterial activity against multidrug-resistant Staphylococcus aureus isolate 2919 by broth microdilution assay; assay type: functional; summary of the method: as §1
[4] = test system: Staphylococcus aureus; assay: Antibacterial activity against multidrug-resistant Staphylococcus aureus isolate 3589 by broth microdilution assay; assay type: functional; summary of the method: as §1
[5] = test system: Staphylococcus aureus; assay: Antibacterial activity against multidrug-resistant Staphylococcus aureus isolate 256 by broth microdilution assay; assay type: functional; summary of the method: as §1
[6] = test system: Staphylococcus aureus; assay: Antibacterial activity against multidrug-resistant Staphylococcus aureus isolate 757 by broth microdilution assay; assay type: functional; summary of the method: as §1
[7] = test system: Staphylococcus aureus; assay: Antibacterial activity against multidrug-resistant Staphylococcus aureus isolate 1136 by broth microdilution assay; assay type: functional; summary of the method: as §1
[8] = test system: Staphylococcus aureus; assay: Antibacterial activity against multidrug-resistant Staphylococcus aureus isolate 3267 by broth microdilution assay; assay type: functional; summary of the method: as §1
[9] = test system: Staphylococcus aureus; assay: Antibacterial activity against multidrug-resistant Staphylococcus aureus isolate 200 by broth microdilution assay; assay type: functional; summary of the method: as §1
[10] = test system: Staphylococcus aureus; assay: Antibacterial activity against multidrug-resistant Staphylococcus aureus isolate 1749 by broth microdilution assay; assay type: functional; summary of the method: as §1
[11] = test system: Staphylococcus aureus; assay: Antibacterial activity against multidrug-resistant Staphylococcus aureus isolate 417 by broth microdilution assay; assay type: functional; summary of the method: as §1
[12] = test system: Staphylococcus aureus; assay: Antibacterial activity against multidrug-resistant Staphylococcus aureus isolate 1402 by broth microdilution assay; assay type: functional; summary of the method: as §1
[13] = test system: Staphylococcus aureus; assay: Antibacterial activity against multidrug-resistant Staphylococcus aureus isolate 231 by broth microdilution assay; assay type: functional; summary of the method: as §1
[14] = test system: Staphylococcus aureus; assay: Antibacterial activity against multidrug-resistant Staphylococcus aureus isolate 774 by broth microdilution assay; assay type: functional; summary of the method: as §1
[15] = test system: Staphylococcus aureus; assay: Antibacterial activity against multidrug-resistant Staphylococcus aureus isolate 2224 by broth microdilution assay; assay type: functional; summary of the method: as §1
[16] = test system: Staphylococcus aureus; assay: Antibacterial activity against multidrug-resistant Staphylococcus aureus isolate 3411 by broth microdilution assay; assay type: functional; summary of the method: as §1
[17] = test system: Staphylococcus aureus; assay: Antibacterial activity against multidrug-resistant Staphylococcus aureus isolate 1717 by broth microdilution assay; assay type: functional; summary of the method: as §1
[18] = test system: Staphylococcus aureus; assay: Antibacterial activity against multidrug-resistant Staphylococcus aureus isolate 85 by broth microdilution assay; assay type: functional; summary of the method: as §1
[19] = test system: Staphylococcus aureus; assay: Antibacterial activity against multidrug-resistant Staphylococcus aureus isolate 2973 by broth microdilution assay; assay type: functional; summary of the method: as §1
[20] = test system: Staphylococcus aureus; assay: Antibacterial activity against multidrug-resistant Staphylococcus aureus isolate 2490 by broth microdilution assay; assay type: functional; summary of the method: as §1
[21] = test system: Staphylococcus aureus; assay: Antibacterial activity against multidrug-resistant Staphylococcus aureus isolate 2728 by broth microdilution assay; assay type: functional; summary of the method: as §1
[22] = test system: Staphylococcus aureus; assay: Antibacterial activity against multidrug-resistant Staphylococcus aureus isolate 2901 by broth microdilution assay; assay type: functional; summary of the method: as §1
[23] = test system: Staphylococcus aureus; assay: Antibacterial activity against multidrug-resistant Staphylococcus aureus isolate 254 by broth microdilution assay; assay type: functional; summary of the method: as §1
[24] = test system: Staphylococcus aureus; assay: Antibacterial activity against multidrug-resistant Staphylococcus aureus isolate 1449 by broth microdilution assay; assay type: functional; summary of the method: as §1
[25] = test system: Staphylococcus aureus; assay: Antibacterial activity against multidrug-resistant Staphylococcus aureus isolate 1344 by broth microdilution assay; assay type: functional; summary of the method: as §1
[26] = test system: Staphylococcus aureus; assay: Antibacterial activity against multidrug-resistant Staphylococcus aureus isolate 358 by broth microdilution assay; assay type: functional; summary of the method: as §1
[27] = test system: Staphylococcus aureus; assay: Antibacterial activity against multidrug-resistant Staphylococcus aureus isolate 2895 by broth microdilution assay; assay type: functional; summary of the method: as §1
[28] = test system: Staphylococcus aureus; assay: Antibacterial activity against multidrug-resistant Staphylococcus aureus isolate 3580 by broth microdilution assay; assay type: functional; summary of the method: as §1
[29] = Selective index, ratio of IC50 for mouse L929 cells to MIC for Staphylococcus aureus ATCC 29213
Summary of the method: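 Selectivity index calculated as L929 IC50 (μM) divided by S. aureus MIC (μM).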

[30] = test system: L929; assay: Cytotoxicity against mouse L929 cells by MTS assay; assay type: cell-based
Summary of the method: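 MTS assay on L929 mouse fibroblasts; IC50 reported as the average of three independent measurements.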

[31] = test system: Staphylococcus aureus; assay: Antibacterial activity against Staphylococcus aureus ATCC 29213 by broth microdilution assay; assay type: functional
Summary of the method: (§2)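 Broth microdilution per CLSI guidelines; compounds dissolved in DMSO; single agents tested; growth inhibition read by eye; run in duplicate (table footnote states at least triplicates).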

[32] = test system: Escherichia coli; assay: Antibacterial activity against Escherichia coli ATCC 25922 by broth microdilution assay; assay type: functional; summary of the method: as §2

## CC1(C)S[C@@H]2[C@H](NC(=O)[C@H](N)c3ccc(O)cc3)C(=O)N2[C@H]1C(=O)O [AMOXICILLIN]
[1]
  MIC: 64 mg/L (≈ 175 µM)
[2]
  MIC: 64 mg/L (≈ 175 µM)
[3]
  MIC: 1020 mg/L (≈ 2800 µM)
[4]
  MIC: 128 mg/L (≈ 350 µM)
[5]
  MIC: 256 mg/L (≈ 701 µM)
[6]
  MIC: 8 mg/L (≈ 21.9 µM)
[7]
  MIC: 512 mg/L (≈ 1400 µM)
[8]
  MIC: 8 mg/L (≈ 21.9 µM)
[9]
  MIC: 512 mg/L (≈ 1400 µM)
[10]
  MIC: 64 mg/L (≈ 175 µM)
[11]
  MIC: 512 mg/L (≈ 1400 µM)
[12]
  MIC: 256 mg/L (≈ 701 µM)
[13]
  MIC: 256 mg/L (≈ 701 µM)
[14]
  MIC: 512 mg/L (≈ 1400 µM)
[15]
  MIC: 512 mg/L (≈ 1400 µM)
[16]
  MIC: 256 mg/L (≈ 701 µM)
[17]
  MIC: 32 mg/L (≈ 87.6 µM)
[18]
  MIC: 256 mg/L (≈ 701 µM)
[19]
  MIC: 512 mg/L (≈ 1400 µM)
[20]
  MIC: 128 mg/L (≈ 350 µM)
[21]
  MIC: 512 mg/L (≈ 1400 µM)
[22]
  MIC: 512 mg/L (≈ 1400 µM)
[23]
  MIC: 128 mg/L (≈ 350 µM)
[24]
  MIC: 2 mg/L (≈ 5.47 µM)
[25]
  MIC: 128 mg/L (≈ 350 µM)
[26]
  MIC: 256 mg/L (≈ 701 µM)
[27]
  MIC: 256 mg/L (≈ 701 µM)
[28]
  MIC: 256 mg/L (≈ 701 µM)

## CCCCCOc1cccc(CNc2ccc(F)c(C(N)=O)c2F)c1
[29]
  Selectivity Index: 2
[30]
  IC50: 87 µM
[31]
  MIC: 50 µM (≈ 17.4 µg/mL)
[32]
  MIC: > 64 mg/L

## Cc1onc(-c2ccccc2Cl)c1C(=O)N[C@@H]1C(=O)N2[C@@H]1SC(C)(C)[C@@H]2C(=O)O [CLOXACILLIN]
[1]
  MIC: 8 mg/L (≈ 18.4 µM)
[2]
  MIC: 16 mg/L (≈ 36.7 µM)
[3]
  MIC: 4 mg/L (≈ 9.18 µM)
[4]
  MIC: 32 mg/L (≈ 73.4 µM)
[5]
  MIC: 8 mg/L (≈ 18.4 µM)
[6]
  MIC: 8 mg/L (≈ 18.4 µM)
[7]
  MIC: 8 mg/L (≈ 18.4 µM)
[8]
  MIC: 4 mg/L (≈ 9.18 µM)
[9]
  MIC: 1 mg/L (≈ 2.29 µM)
[10]
  MIC: 0.5 mg/L (≈ 1.15 µM)
[11]
  MIC: 64 mg/L (≈ 147 µM)
[12]
  MIC: 2 mg/L (≈ 4.59 µM)
[13]
  MIC: 64 mg/L (≈ 147 µM)
[14]
  MIC: 2 mg/L (≈ 4.59 µM)
[15]
  MIC: 8 mg/L (≈ 18.4 µM)
[16]
  MIC: 32 mg/L (≈ 73.4 µM)
[17]
  MIC: 0.5 mg/L (≈ 1.15 µM)
[18]
  MIC: 0.5 mg/L (≈ 1.15 µM)
[19]
  MIC: 16 mg/L (≈ 36.7 µM)
[20]
  MIC: 2 mg/L (≈ 4.59 µM)
[21]
  MIC: 1 mg/L (≈ 2.29 µM)
[22]
  MIC: 2 mg/L (≈ 4.59 µM)
[23]
  MIC: 32 mg/L (≈ 73.4 µM)
[24]
  MIC: 1 mg/L (≈ 2.29 µM)
[25]
  MIC: 16 mg/L (≈ 36.7 µM)
[26]
  MIC: 1 mg/L (≈ 2.29 µM)
[27]
  MIC: 8 mg/L (≈ 18.4 µM)
[28]
  MIC: 2 mg/L (≈ 4.59 µM)

## NC(=O)c1c(F)ccc(N(Cc2ccc(F)cc2)Cc2ccc(F)cc2)c1F
[29]
  Selectivity Index: >2
[30]
  IC50: > 100 µM
[31]
  MIC: 50 µM (≈ 19.4 µg/mL)
[32]
  MIC: > 64 mg/L

## C[C@@H](O)[C@H]1C(=O)N2C(C(=O)O)=C(S[C@@H]3CN[C@H](C(=O)N(C)C)C3)[C@H](C)[C@H]12 [MEROPENEM]
[1]
  MIC: 2 mg/L (≈ 5.22 µM)
[2]
  MIC: 16 mg/L (≈ 41.7 µM)
[3]
  MIC: 1 mg/L (≈ 2.61 µM)
[4]
  MIC: 4 mg/L (≈ 10.4 µM)
[5]
  MIC: 2 mg/L (≈ 5.22 µM)
[6]
  MIC: 4 mg/L (≈ 10.4 µM)
[7]
  MIC: 2 mg/L (≈ 5.22 µM)
[8]
  MIC: 2 mg/L (≈ 5.22 µM)
[9]
  MIC: 1 mg/L (≈ 2.61 µM)
[10]
  MIC: 0.5 mg/L (≈ 1.3 µM)
[11]
  MIC: 64 mg/L (≈ 167 µM)
[12]
  MIC: 1 mg/L (≈ 2.61 µM)
[13]
  MIC: 32 mg/L (≈ 83.4 µM)
[14]
  MIC: 32 mg/L (≈ 83.4 µM)
[15]
  MIC: 2 mg/L (≈ 5.22 µM)
[16]
  MIC: 4 mg/L (≈ 10.4 µM)
[17]
  MIC: 1 mg/L (≈ 2.61 µM)
[18]
  MIC: 2 mg/L (≈ 5.22 µM)
[19]
  MIC: 1 mg/L (≈ 2.61 µM)
[20]
  MIC: 2 mg/L (≈ 5.22 µM)
[21]
  MIC: 2 mg/L (≈ 5.22 µM)
[22]
  MIC: 1 mg/L (≈ 2.61 µM)
[23]
  MIC: 8 mg/L (≈ 20.9 µM)
[24]
  MIC: 0.13 mg/L (≈ 0.339 µM)
[25]
  MIC: 16 mg/L (≈ 41.7 µM)
[26]
  MIC: 0.13 mg/L (≈ 0.339 µM)
[27]
  MIC: 1 mg/L (≈ 2.61 µM)
[28]
  MIC: 8 mg/L (≈ 20.9 µM)
